From ChEMBL document CHEMBL5058577, “EUbOPEN Chemogenomics Library 2 (Multiplex)” (2022)

System: Fibroblast
Test: Multiplex assay against human fibroblast
Type: toxicity, cell-based
Method in brief: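 Four dyes were applied at seeding to live cells: Hoechst33342, BioTracker Green Microtubule Cytoskeleton Dye, MitoTracker Red and Annexin V Alexa Fluor 680. Imaging after compound addition used a CQ1 microscope at 37°C and 5% CO2. CellPathfinder machine-learning gating then sorted cells into Hoechst high-intensity objects or normal cells, normal cells into healthy, pyknosed or fragmented nuclei, and pyknosed cells into mitotic or apoptotic, with tubulin, mitochondrial-mass and membrane-permeability phenotypes given as per cents of healthy-nucleus cells.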

[1] = 12 h, 1 µM, compound concentration 1 uM, replicate 1
[2] = 12 h, 1 µM, compound concentration 1 uM, replicate 2
[3] = 12 h, 10 µM, compound concentration 10 uM, replicate 1
[4] = 12 h, 10 µM, compound concentration 10 uM, replicate 2
[5] = 24 h, 1 µM, compound concentration 1 uM, replicate 1
[6] = 24 h, 1 µM, compound concentration 1 uM, replicate 2
[7] = 24 h, 10 µM, compound concentration 10 uM, replicate 1
[8] = 24 h, 10 µM, compound concentration 10 uM, replicate 2
[9] = 48 h, 1 µM, compound concentration 1 uM, replicate 1
[10] = 48 h, 1 µM, compound concentration 1 uM, replicate 2
[11] = 48 h, 10 µM, compound concentration 10 uM, replicate 1
[12] = 48 h, 10 µM, compound concentration 10 uM, replicate 2

In the case of `Cc1nc2ccc(Oc3ccc(F)cc3)cc2c(=O)n1C[C@H]1CCCN(C(C)C)C1.Cl`, the “Population Apoptotic (%)” value [1] is reported as 34%, the “Population Fragmented Nuclei (%)” value [1] is reported as 19% and the “Population Healthy Nuclei (%)” value [1] is reported as 67%. The “Population Hoechst High Intensity Objects (%)” value [1] was 5%, the “Population Membrane Permeable-Phenotype (%)” value [1] was 1% and the “Population Mitochondria Different-Phenotype (%)” value [1] was 4%. The “Population Mitotic Cells (%)” value [1] was 65%, the “Population Normal (%)” value [1] was 94% and the “Population Pyknosed Nuclei (%)” value [1] was 13%. For the same compound, the “Population Tubulin-Different-Phenotype (%)” value [1] was 31%, the “Total Cell Count” value [1] was 184 and the “Population Apoptotic (%)” value [2] was 44%. For the same compound, the “Population Fragmented Nuclei (%)” value [2] was 24%, the “Population Healthy Nuclei (%)” value [2] was 47% and the “Population Hoechst High Intensity Objects (%)” value [2] was 9%. For the same compound, the “Population Membrane Permeable-Phenotype (%)” value [2] was 21%, the “Population Mitochondria Different-Phenotype (%)” value [2] was 8% and the “Population Mitotic Cells (%)” value [2] was 55%. For the same compound, the “Population Normal (%)” value [2] was 90%, the “Population Pyknosed Nuclei (%)” value [2] was 29% and the “Population Tubulin-Different-Phenotype (%)” value [2] was 70%. The “Total Cell Count” value [2] was 111, the “Population Apoptotic (%)” value [3] was 53% and the “Population Fragmented Nuclei (%)” value [3] was 19%. The “Population Healthy Nuclei (%)” value [3] was 61%, the “Population Hoechst High Intensity Objects (%)” value [3] was 4% and the “Population Membrane Permeable-Phenotype (%)” value [3] was 1%. For the same compound, the “Population Mitochondria Different-Phenotype (%)” value [3] was 22%, the “Population Mitotic Cells (%)” value [3] was 46% and the “Population Normal (%)” value [3] was 95%. For the same compound, the “Population Pyknosed Nuclei (%)” value [3] was 19%, the “Population Tubulin-Different-Phenotype (%)” value [3] was 88% and the “Total Cell Count” value [3] was 241. The “Population Apoptotic (%)” value [4] was 61%, the “Population Fragmented Nuclei (%)” value [4] was 36% and the “Population Healthy Nuclei (%)” value [4] was 44%. The “Population Hoechst High Intensity Objects (%)” value [4] was 3%, the “Population Membrane Permeable-Phenotype (%)” value [4] was 5% and the “Population Mitochondria Different-Phenotype (%)” value [4] was 25%. For the same compound, the “Population Mitotic Cells (%)” value [4] was 38%, the “Population Normal (%)” value [4] was 96% and the “Population Tubulin-Different-Phenotype (%)” value [4] was 80%. For the same compound, the “Total Cell Count” value [4] was 205, the “Population Apoptotic (%)” value [5] was 66% and the “Population Fragmented Nuclei (%)” value [5] was 17%. For the same compound, the “Population Healthy Nuclei (%)” value [5] was 68%, the “Population Hoechst High Intensity Objects (%)” value [5] was 3% and the “Population Membrane Permeable-Phenotype (%)” value [5] was 1%. For the same compound, the “Population Mitochondria Different-Phenotype (%)” value [5] was 6%, the “Population Mitotic Cells (%)” value [5] was 33% and the “Population Normal (%)” value [5] was 96%. The “Population Pyknosed Nuclei (%)” value [5] was 13%, the “Population Tubulin-Different-Phenotype (%)” value [5] was 30% and the “Total Cell Count” value [5] was 186. The “Population Apoptotic (%)” value [6] was 38%, the “Population Fragmented Nuclei (%)” value [6] was 29% and the “Population Healthy Nuclei (%)” value [6] was 50%. The “Population Hoechst High Intensity Objects (%)” value [6] was 7%, the “Population Membrane Permeable-Phenotype (%)” value [6] was 19% and the “Population Mitochondria Different-Phenotype (%)” value [6] was 17%. The “Population Mitotic Cells (%)” value [6] was 61%, the “Population Normal (%)” value [6] was 92% and the “Population Pyknosed Nuclei (%)” value [6] was 20%. The “Population Tubulin-Different-Phenotype (%)” value [6] was 73%, the “Total Cell Count” value [6] was 112 and the “Population Apoptotic (%)” value [7] was 67%. For the same compound, the “Population Fragmented Nuclei (%)” value [7] was 27%, the “Population Healthy Nuclei (%)” value [7] was 58% and the “Population Hoechst High Intensity Objects (%)” value [7] was 3%. The “Population Membrane Permeable-Phenotype (%)” value [7] was 0%, the “Population Mitochondria Different-Phenotype (%)” value [7] was 27% and the “Population Mitotic Cells (%)” value [7] was 32%. For the same compound, the “Population Normal (%)” value [7] was 96%, the “Population Pyknosed Nuclei (%)” value [7] was 13% and the “Population Tubulin-Different-Phenotype (%)” value [7] was 84%. The “Total Cell Count” value [7] was 290, the “Population Apoptotic (%)” value [8] was 54% and the “Population Fragmented Nuclei (%)” value [8] was 30%. The “Population Healthy Nuclei (%)” value [8] was 52%, the “Population Hoechst High Intensity Objects (%)” value [8] was 6% and the “Population Membrane Permeable-Phenotype (%)” value [8] was 1%. For the same compound, the “Population Mitochondria Different-Phenotype (%)” value [8] was 29%, the “Population Mitotic Cells (%)” value [8] was 45% and the “Population Normal (%)” value [8] was 93%. The “Population Pyknosed Nuclei (%)” value [8] was 17%, the “Population Tubulin-Different-Phenotype (%)” value [8] was 87% and the “Total Cell Count” value [8] was 187. For the same compound, the “Population Apoptotic (%)” value [9] was 66%, the “Population Fragmented Nuclei (%)” value [9] was 25% and the “Population Healthy Nuclei (%)” value [9] was 66%. For the same compound, the “Population Hoechst High Intensity Objects (%)” value [9] was 3%, the “Population Membrane Permeable-Phenotype (%)” value [9] was 0% and the “Population Mitochondria Different-Phenotype (%)” value [9] was 2%. For the same compound, the “Population Mitotic Cells (%)” value [9] was 33%, the “Population Normal (%)” value [9] was 96% and the “Population Pyknosed Nuclei (%)” value [9] was 8%. For the same compound, the “Population Tubulin-Different-Phenotype (%)” value [9] was 33%, the “Total Cell Count” value [9] was 184 and the “Population Apoptotic (%)” value [10] was 42%. For the same compound, the “Population Fragmented Nuclei (%)” value [10] was 36%, the “Population Healthy Nuclei (%)” value [10] was 44% and the “Population Hoechst High Intensity Objects (%)” value [10] was 5%. The “Population Membrane Permeable-Phenotype (%)” value [10] was 6%, the “Population Mitochondria Different-Phenotype (%)” value [10] was 13% and the “Population Mitotic Cells (%)” value [10] was 57%. The “Population Normal (%)” value [10] was 94%, the “Population Pyknosed Nuclei (%)” value [10] was 19% and the “Population Tubulin-Different-Phenotype (%)” value [10] was 68%. For the same compound, the “Total Cell Count” value [10] was 105, the “Population Apoptotic (%)” value [11] was 66% and the “Population Fragmented Nuclei (%)” value [11] was 23%. The “Population Healthy Nuclei (%)” value [11] was 65%, the “Population Hoechst High Intensity Objects (%)” value [11] was 9% and the “Population Membrane Permeable-Phenotype (%)” value [11] was 0%. For the same compound, the “Population Mitochondria Different-Phenotype (%)” value [11] was 20%, the “Population Mitotic Cells (%)” value [11] was 33% and the “Population Normal (%)” value [11] was 90%. The “Population Pyknosed Nuclei (%)” value [11] was 10%, the “Population Tubulin-Different-Phenotype (%)” value [11] was 85% and the “Total Cell Count” value [11] was 290. The “Population Apoptotic (%)” value [12] was 68%, the “Population Fragmented Nuclei (%)” value [12] was 33% and the “Population Healthy Nuclei (%)” value [12] was 53%. For the same compound, the “Population Hoechst High Intensity Objects (%)” value [12] was 3%, the “Population Membrane Permeable-Phenotype (%)” value [12] was 2% and the “Population Mitochondria Different-Phenotype (%)” value [12] was 19%. For the same compound, the “Population Mitotic Cells (%)” value [12] was 32%, the “Population Normal (%)” value [12] was 96% and the “Population Pyknosed Nuclei (%)” value [12] was 12%. For the same compound, the “Total Cell Count” value [12] was 201.
